Results from paper PMC9463373 (Heliyon, 2022).
Entries after “also recorded” stand apart in the source; their conditions may differ.

How the values were obtained:
P-glycoprotein = P-glycoprotein (Homo sapiens, UniProt P08183); test: Rhodamine 123 retention by flow cytometry; assay type: cell-based
Summary of the method: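 COLO 205 (parental) and multidrug-resistant COLO 320 cells at 2×10^6/mL in serum-free RPMI 1640. Test compound preincubated 10 min at room temperature, then rhodamine 123 (5.2 µM final) added for 20 min at 37 °C. Cells washed twice and resuspended in PBS. FL-1 mean fluorescence read by flow cytometry against an untreated baseline. Tariquidar positive control at 0.2 µM final. FAR = (MDR treated/MDR control)/(parental treated/parental control).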

[1] = system: Staphylococcus aureus ATCC; test: Real-time ethidium bromide accumulation assay; assay type: cell-based
Summary of the method: (§1)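 Bacteria were grown to OD600 0.6 (E. coli AG100 in LB; S. aureus in TSB), PBS-washed and resuspended in PBS. Test compound at ½ MIC (100 μM if MIC >100) in PBS with 2 μg/mL EB, mixed 1:1 with the suspension. Fluorescence (ex 525/em 615 nm) read each minute for 1 h. Positive controls: CCCP 50 μM (E. coli), reserpine 25 μM (S. aureus). RFI taken from the accumulation curves.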

[2] = system: multidrug resistant COLO 320 colonic adenocarcinoma cells overexpressing the ABCB1 transporter; test: Checkerboard combination assay with doxorubicin; assay type: cell-based, human; conditions: for effects with doxorubicin (in words): at certain / particular concentrations; for Type of interaction / Combination index (CI): with doxorubicin; for Combination index (CI): CI at ED50
Summary of the method: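 Test compounds diluted against doxorubicin in a checkerboard on ABCB1-overexpressing COLO 320 cells (RPMI 1640, 10% heat-inactivated FBS), 6 × 10³ cells/well. Incubated 72 h at 37 °C in 5% CO2. MTT added for 4 h, then SDS in 0.01 M HCl overnight. OD read at 540/630 nm. CI at ED₅₀ by Chou-Talalay median-effect: CI <1 synergism, =1 additive, >1 antagonism.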

Escherichia coli AG100 = test: Real-time ethidium bromide accumulation assay; assay type: cell-based; conditions: E. coli AG100, ethidium bromide accumulation, minute 60, positive control 50 μM
Summary of the method: as §1

[3] = concentration 2 μM, rhodamine 123
[4] = concentration 2 μM, rhodamine 123, COLO 320 vs COLO 205
[5] = concentration 20 μM, rhodamine 123
[6] = concentration 20 μM, rhodamine 123, COLO 320 vs COLO 205
[7] = ratio 17.42:1, starting concentration 150 μM
[8] = ratio 34.84:1, starting concentration 150 μM
[9] = ratio 69.68:1, starting concentration 150 μM
[10] = ratio 139.36:1, starting concentration 150 μM
[11] = ratio 278.72:1, starting concentration 150 μM
[12] = ratio 557.44:1, starting concentration 150 μM
[13] = minute 60, ½ MIC concentration (or 100 μM)
[14] = concentration 0.2 μM, positive control, rhodamine 123
[15] = ratio 18.4:1, starting concentration 80 μM
[16] = ratio 36.8:1, starting concentration 80 μM
[17] = ratio 73.6:1, starting concentration 80 μM
[18] = ratio 147.2:1, starting concentration 80 μM
[19] = ratio 294.4:1, starting concentration 80 μM
[20] = ratio 23.2:1, starting concentration 200 μM
[21] = ratio 46.4:1, starting concentration 200 μM
[22] = ratio 92.8:1, starting concentration 200 μM
[23] = ratio 185.6:1, starting concentration 200 μM
[24] = ratio 371.2:1, starting concentration 200 μM
[25] = ratio 742.5:1, starting concentration 200 μM

Chain of P-glycoprotein (P08183 whole entry): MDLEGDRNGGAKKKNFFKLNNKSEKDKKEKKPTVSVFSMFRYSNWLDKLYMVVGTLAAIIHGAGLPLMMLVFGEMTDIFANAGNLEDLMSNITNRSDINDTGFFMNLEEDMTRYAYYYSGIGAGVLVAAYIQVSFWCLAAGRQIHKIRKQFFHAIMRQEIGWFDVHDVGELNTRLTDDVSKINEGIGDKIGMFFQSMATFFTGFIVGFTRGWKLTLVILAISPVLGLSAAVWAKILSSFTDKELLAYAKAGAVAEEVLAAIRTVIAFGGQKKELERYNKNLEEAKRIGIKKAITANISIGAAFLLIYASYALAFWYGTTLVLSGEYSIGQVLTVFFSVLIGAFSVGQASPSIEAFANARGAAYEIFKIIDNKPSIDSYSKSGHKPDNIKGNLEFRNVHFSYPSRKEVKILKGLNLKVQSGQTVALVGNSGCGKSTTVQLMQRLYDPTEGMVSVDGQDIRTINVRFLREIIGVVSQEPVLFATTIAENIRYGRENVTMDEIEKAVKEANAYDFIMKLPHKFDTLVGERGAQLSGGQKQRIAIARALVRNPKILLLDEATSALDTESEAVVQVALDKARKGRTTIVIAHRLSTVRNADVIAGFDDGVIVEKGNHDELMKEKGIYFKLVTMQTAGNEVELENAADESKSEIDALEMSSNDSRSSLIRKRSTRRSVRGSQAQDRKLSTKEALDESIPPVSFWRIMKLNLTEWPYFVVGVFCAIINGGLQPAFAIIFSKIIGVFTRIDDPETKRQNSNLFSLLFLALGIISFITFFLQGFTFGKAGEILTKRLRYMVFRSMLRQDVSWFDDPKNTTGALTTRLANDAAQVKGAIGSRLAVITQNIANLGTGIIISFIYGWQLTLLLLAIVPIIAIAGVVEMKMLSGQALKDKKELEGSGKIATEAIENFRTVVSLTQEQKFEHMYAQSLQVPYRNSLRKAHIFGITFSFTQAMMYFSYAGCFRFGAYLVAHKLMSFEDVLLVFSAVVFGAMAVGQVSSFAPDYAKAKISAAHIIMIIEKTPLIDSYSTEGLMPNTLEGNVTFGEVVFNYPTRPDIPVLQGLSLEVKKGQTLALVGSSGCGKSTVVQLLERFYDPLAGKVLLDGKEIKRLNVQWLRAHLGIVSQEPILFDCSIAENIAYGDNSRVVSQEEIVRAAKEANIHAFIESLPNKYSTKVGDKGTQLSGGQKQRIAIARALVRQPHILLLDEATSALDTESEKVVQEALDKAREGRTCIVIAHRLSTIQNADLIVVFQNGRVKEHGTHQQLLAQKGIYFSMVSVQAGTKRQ

CC1(C)O[C@H]2CC(=O)OC[C@]23[C@H]2CC[C@@]4(C)[C@H](c5ccoc5)OC(=O)[C@H]5O[C@]54[C@]2(C)C(=O)C[C@@H]13 [Compound 9, limonin]
FL-1 (mean fluorescence intensity of the cells) (P-glycoprotein; [3]): 2.92 | FAR (fluorescence activity ratio) (P-glycoprotein; [4]): 0.38 | FL-1 (mean fluorescence intensity of the cells) (P-glycoprotein; [5]): 10.00 | FAR (fluorescence activity ratio) (P-glycoprotein; [6]): 1.30

COC(=O)[C@H]1[C@H]2C[C@@H]3c4[nH]c5cc(OC)ccc5c4CCN3C[C@H]2C[C@@H](OC(=O)c2cc(OC)c(OC)c(OC)c2)[C@@H]1OC [reserpine, reference compound]
relative fluorescence index (RFI) ([1]; minute 60, positive control 25 μM): 2.77

COc1c2ccoc2c(OCC=C(C)C)c2oc(=O)ccc12 [Compound 2, phellopterin]
effects with doxorubicin (in words) [2]: antagonistic effects | Type of interaction [2, 7]: Antagonism | Combination index (CI) [2, 7]: 2.31 | Type of interaction [2, 8]: moderate antagonism | Combination index (CI) [2, 8]: 1.40 | Type of interaction [2, 9]: moderate antagonism | Combination index (CI) [2, 9]: 1.33 | Type of interaction [2, 10]: antagonism | Combination index (CI) [2, 10]: 1.54 | Type of interaction [2, 11]: additive effect | Combination index (CI) [2, 11]: 1.05 | Type of interaction [2, 12]: additive effect | Combination index (CI) [2, 12]: 1.03 | FL-1 (mean fluorescence intensity of the cells) (P-glycoprotein; [3]): 11.10 | FAR (fluorescence activity ratio) (P-glycoprotein; [4]): 1.44 | FL-1 (mean fluorescence intensity of the cells) (P-glycoprotein; [5]): 20.30 | FAR (fluorescence activity ratio) (P-glycoprotein; [6]): 2.63 | relative fluorescence index (RFI) [1, 13]: 5.49

COc1cc2c(cc1OC)CN(CCc1ccc(NC(=O)c3cc(OC)c(OC)cc3NC(=O)c3cnc4ccccc4c3)cc1)CC2 [Tariquidar, reference compound]
FAR (fluorescence activity ratio) (P-glycoprotein; [14]): 11.44 | FL-1 (mean fluorescence intensity of the cells) (P-glycoprotein; [14]): 88.20

CC(C)=CCC/C(C)=C/COc1ccc2ccc(=O)oc2c1 [Compound 5, auraptene]
effects with doxorubicin (in words) [2]: antagonistic effects | Combination index (CI) ([2]; ratio 9.2:1, starting concentration 80 μM): 3.16 | Type of interaction [2, 15]: strong antagonism | Combination index (CI) [2, 15]: 8.37 | Type of interaction [2, 16]: slight antagonism | Combination index (CI) [2, 16]: 1.13 | Type of interaction [2, 17]: antagonism | Combination index (CI) [2, 17]: 1.72 | Type of interaction [2, 18]: antagonism | Combination index (CI) [2, 18]: 2.06 | Type of interaction [2, 19]: strong antagonism | Combination index (CI) [2, 19]: 5.30 | FL-1 (mean fluorescence intensity of the cells) (P-glycoprotein; [3]): 13.60 | FAR (fluorescence activity ratio) (P-glycoprotein; [4]): 1.76 | FL-1 (mean fluorescence intensity of the cells) (P-glycoprotein; [5]): 30.80 | FAR (fluorescence activity ratio) (P-glycoprotein; [6]): 4.00

CC(C)=CCOc1c2occc2cc2ccc(=O)oc12 [Compound 1, imperatorin]
Type of interaction [2, 7]: moderate antagonism | Combination index (CI) [2, 7]: 1.29 | Type of interaction [2, 8]: additive effect | Combination index (CI) [2, 8]: 1.06 | Type of interaction [2, 9]: moderate synergism | Combination index (CI) [2, 9]: 0.75 | Type of interaction [2, 10]: moderate antagonism | Combination index (CI) [2, 10]: 1.24 | Type of interaction [2, 11]: additive effect | Combination index (CI) [2, 11]: 0.99 | Type of interaction [2, 12]: additive effect | Combination index (CI) [2, 12]: 0.99 | FL-1 (mean fluorescence intensity of the cells) (P-glycoprotein; [3]): 11.30 | FAR (fluorescence activity ratio) (P-glycoprotein; [4]): 1.47 | FL-1 (mean fluorescence intensity of the cells) (P-glycoprotein; [5]): 9.82 | FAR (fluorescence activity ratio) (P-glycoprotein; [6]): 1.27

N#CC(C#N)=NNc1cccc(Cl)c1 [CCCP]
relative fluorescence index (RFI) (Escherichia coli AG100): 1.34

COc1cc2ccc(=O)oc2cc1OC [Compound 3, 6,7-dimethoxycoumarin]
effects with doxorubicin (in words) [2]: synergistic effects; also recorded: antagonistic effects | Type of interaction [2, 20]: antagonism | Combination index (CI) [2, 20]: 2.06 | Type of interaction [2, 21]: moderate antagonism | Combination index (CI) [2, 21]: 1.22 | Type of interaction [2, 22]: moderate synergism | Combination index (CI) [2, 22]: 0.81 | Type of interaction [2, 23]: moderate synergism | Combination index (CI) [2, 23]: 0.75 | Type of interaction [2, 24]: synergism | Combination index (CI) [2, 24]: 0.62 | Type of interaction [2, 25]: synergism | Combination index (CI) [2, 25]: 0.60 | FL-1 (mean fluorescence intensity of the cells) (P-glycoprotein; [3]): 8.01 | FAR (fluorescence activity ratio) (P-glycoprotein; [4]): 1.04 | FL-1 (mean fluorescence intensity of the cells) (P-glycoprotein; [5]): 15.60 | FAR (fluorescence activity ratio) (P-glycoprotein; [6]): 2.02 | relative fluorescence index (RFI) [1, 13]: 1.04
